Experimental data taken from article PMC5736852 (British Journal of Clinical Pharmacology, 2017).
Read-outs that look alike come from different tables or passages of the source. Marks after values point to notes of the source that are not given here.

Experiments:
[1] = Western patients, cited from earlier work
[2] = Exposure–safety logistic regression; format: in vivo, human
Method in brief: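 Cancer patients (Western and Japan/East Asia) took oral test compound for 7 days in 21-day cycles, fasting from 2 h before to 1 h after dosing. Plasma levels were measured by LC/MS/MS. Per-patient time-averaged AUC per day covered dosing start to onset of worst-grade toxicity, from actual doses and individual CL/F from a two-compartment population PK model. Incidence (n = 591/593/594) was regressed logistically on log-transformed AUC.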

[3] = cited from earlier work
[4] = Global population pharmacokinetic analysis of alisertib in cancer patients; format: in vivo, human; details: for half-life: human, plasma, oral
[5] = 30 mg b.i.d., patients in East Asia
[6] = 50 mg b.i.d., patients in East Asia
[7] = 50 mg b.i.d., patients in the West
[8] = East Asian patients, b.i.d. dosing

COc1cc(Nc2ncc3c(n2)-c2ccc(Cl)cc2C(c2c(F)cccc2OC)=NC3)ccc1C(=O)O [alisertib]
maximum tolerated dose (MTD) ([1]; b.i.d. for 7 days in a 21-day cycle): 50 mg | median Tmax ([1]; postdose): 2 to 3 h | mean steady-state half-life following multiple dosing [1]: 19 to 23 h | estimated population mean time-averaged AUC [2, 5]: 14.23 μM*h day^–1 | estimated probability of grade ≥2 diarrhoea [2, 5]: 12% | estimated probability of grade ≥2 stomatitis [2, 5]: 6.5% | estimated probability of grade ≥3 neutropenia [2, 5]: 37% | estimated population mean time-averaged AUC [2, 6]: 23.72 μM*h day^–1 | estimated probability of grade ≥2 diarrhoea [2, 6]: 17% | estimated probability of grade ≥2 stomatitis [2, 6]: 13% | predicted probability of grade ≥3 neutropenia [2, 6]: 46% | estimated population mean time-averaged AUC [2, 7]: 15.63 μM*h day^–1 | estimated probability of grade ≥2 diarrhoea [2, 7]: 13% | estimated probability of grade ≥2 stomatitis [2, 7]: 7% | predicted probability of grade ≥3 neutropenia [2, 7]: 39% | patients who discontinued alisertib owing to treatment-emergent AEs ([3]; East Asian patients, 30 mg b.i.d., two of 30 patients): 6.7% | half-life [3, 8]: 15 to 17 h | median Tmax [3, 8]: 2 to 3 h | maximum tolerated dose (MTD) ([3]; East Asian patients, b.i.d. for 7 days in 21-day cycles): 30 mg | higher geometric mean steady-state systemic exposure in East Asian patients ([3]; East Asian vs Western patients): approximately 70% | mean CL/F in East Asian patients lower than in Western patients ([3]; East Asian vs Western patients): approximately 40% | GM (CV) dose-normalized alisertib AUC(0–τ) ([4]; Asian patients in Asia, n = 59): 797 (45%) nM.h | GM (CV) dose-normalized alisertib AUC(0–τ) ([4]; Asian patients in the West, n = 8): 475 (43%) nM.h | geometric mean (%CV) dose-normalized alisertib AUC0–τ,ss ([4]; Region East, All (Japanese, Korean, Chinese), n = 59): 797 (45) nM.h mg^–1 | geometric mean (%CV) dose-normalized alisertib AUC0–τ,ss ([4]; Region East, Chinese, n = 22): 752 (48) nM.h mg^–1 | geometric mean (%CV) dose-normalized alisertib AUC0–τ,ss ([4]; Region East, Japanese, n = 23): 799 (34) nM.h mg^–1 | geometric mean (%CV) dose-normalized alisertib AUC0–τ,ss ([4]; Region East, Korean, n = 13): 885 (53) nM.h mg^–1 | geometric mean (%CV) dose-normalized alisertib AUC0–τ,ss ([4]; Region West, All non-Asian races, n = 604): 482 (43) nM.h mg^–1 | geometric mean (%CV) dose-normalized alisertib AUC0–τ,ss ([4]; Region West, All, n = 612): 482 (43) nM.h mg^–1 | geometric mean (%CV) dose-normalized alisertib AUC0–τ,ss ([4]; Region West, Asian, n = 8): 475 (43) nM.h mg^–1 | geometric mean (%CV) dose-normalized alisertib AUC0–τ,ss ([4]; Region West, Black, n = 33): 462 (57) nM.h mg^–1 | geometric mean (%CV) dose-normalized alisertib AUC0–τ,ss ([4]; Region West, White, n = 556): 482 (43) nM.h mg^–1 | BSAV1, effect of BSA on V1/F, pop value ([4]; final model): 0.899 | CL/F, V1/F, V2/F and Q/F lower in the East Asian region ([4]; final model): 34.1% | KTR, transit compartment rate constant, pop value ([4]; final model): 4.17 1 h^–1 | V1/F, apparent central volume, pop value ([4]; final model): 54.3 L | V2/F, apparent peripheral volume, pop value ([4]; final model): 28.7 L | net mean transit time for oral absorption ([4]; final model): 0.96 h | CL/F, apparent clearance, pop value ([4]; final model (analysis data set n = 422)): 4.11 l h^–1 | higher bioavailability (F) in East Asian region compared with Western patients ([4]; final model, covariate effect of region on F): 52% | RGNF, effect of region, pop value ([4]; final model, affected parameters multiplied by (1–0.341) for East Asian region): −0.341 ^a | half-life ([4]; population alpha half-life, final model): 1.71 h | half-life ([4]; population beta half-life, final model): 15.1 h | GM (CV) dose-normalized alisertib AUC(0–τ) ([4]; non-Asian patients in the West, n = 604): 482 (43%) nM.h
